target: Hepatocyte growth factor receptor (Homo sapiens) (UniProt P08581); test: Inhibition of c-Met (unknown origin) at 20 nM relative to control; settings: not given

SMILES | inhibition [%]
Clc1cccc(Nc2nc(Nc3cn[nH]c3)ncc2Cl)c1 | 17.9
c1ccc(Nc2nc(Nc3cn[nH]c3)nc3[nH]ccc23)cc1 | 6.3

test system: MCF7; test: Antiproliferative activity against human MCF7 cells after 48 hrs by MTT assay; type: functional, cell-based; settings: MCF7, 48 h
Procedure, shortened: (§1)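 Panel: human prostate cancer PC-3, breast cancer MCF-7, erythroleukemia HEL, myelogenous leukemia K562 and lymphoid leukemia MOLT4 lines. Cells were exposed to compound for 48 h with MTT read-out.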

SMILES | IC50 [µM]
Fc1ccc(Nc2nc(Nc3cn[nH]c3)ncc2Cl)cc1 | 1.87
Clc1cnc(Nc2cn[nH]c2)nc1Nc1ccccc1 | 3.66
Clc1cccc(Nc2nc(Nc3cn[nH]c3)ncc2Cl)c1 | 1.33
Clc1ccccc1Nc1nc(Nc2cn[nH]c2)ncc1Cl | 1.1
Clc1ccc(Nc2nc(Nc3cn[nH]c3)ncc2Cl)cc1 | 1.93
N#CC[C@H](C1CCCC1)n1cc(-c2ncnc3[nH]ccc23)cn1 [RUXOLITINIB] | > 5
c1ccc(Nc2nc(Nc3cn[nH]c3)nc3[nH]ccc23)cc1 | > 5
Clc1cccc(Nc2nc(Nc3cn[nH]c3)nc3ccccc23)c1 | > 5
Clc1ccccc1CNc1nc(Nc2cn[nH]c2)nc2[nH]ccc12 | > 5

test system: not listed separately; test: Selectivity ratio of IC50 for human PC3 cells to IC50 for HEL cells harboring JAK2 V617F mutant; type: functional; settings: not given

SMILES | Ratio IC50
c1ccc(Nc2nc(Nc3cn[nH]c3)nc3[nH]ccc23)cc1 | >10

target: Non-receptor tyrosine-protein kinase TYK2 (Homo sapiens) (UniProt P29597); test: Inhibition of TYK2 (unknown origin) at 20 nM relative to control; settings: not given
Sequence (P29597 whole entry): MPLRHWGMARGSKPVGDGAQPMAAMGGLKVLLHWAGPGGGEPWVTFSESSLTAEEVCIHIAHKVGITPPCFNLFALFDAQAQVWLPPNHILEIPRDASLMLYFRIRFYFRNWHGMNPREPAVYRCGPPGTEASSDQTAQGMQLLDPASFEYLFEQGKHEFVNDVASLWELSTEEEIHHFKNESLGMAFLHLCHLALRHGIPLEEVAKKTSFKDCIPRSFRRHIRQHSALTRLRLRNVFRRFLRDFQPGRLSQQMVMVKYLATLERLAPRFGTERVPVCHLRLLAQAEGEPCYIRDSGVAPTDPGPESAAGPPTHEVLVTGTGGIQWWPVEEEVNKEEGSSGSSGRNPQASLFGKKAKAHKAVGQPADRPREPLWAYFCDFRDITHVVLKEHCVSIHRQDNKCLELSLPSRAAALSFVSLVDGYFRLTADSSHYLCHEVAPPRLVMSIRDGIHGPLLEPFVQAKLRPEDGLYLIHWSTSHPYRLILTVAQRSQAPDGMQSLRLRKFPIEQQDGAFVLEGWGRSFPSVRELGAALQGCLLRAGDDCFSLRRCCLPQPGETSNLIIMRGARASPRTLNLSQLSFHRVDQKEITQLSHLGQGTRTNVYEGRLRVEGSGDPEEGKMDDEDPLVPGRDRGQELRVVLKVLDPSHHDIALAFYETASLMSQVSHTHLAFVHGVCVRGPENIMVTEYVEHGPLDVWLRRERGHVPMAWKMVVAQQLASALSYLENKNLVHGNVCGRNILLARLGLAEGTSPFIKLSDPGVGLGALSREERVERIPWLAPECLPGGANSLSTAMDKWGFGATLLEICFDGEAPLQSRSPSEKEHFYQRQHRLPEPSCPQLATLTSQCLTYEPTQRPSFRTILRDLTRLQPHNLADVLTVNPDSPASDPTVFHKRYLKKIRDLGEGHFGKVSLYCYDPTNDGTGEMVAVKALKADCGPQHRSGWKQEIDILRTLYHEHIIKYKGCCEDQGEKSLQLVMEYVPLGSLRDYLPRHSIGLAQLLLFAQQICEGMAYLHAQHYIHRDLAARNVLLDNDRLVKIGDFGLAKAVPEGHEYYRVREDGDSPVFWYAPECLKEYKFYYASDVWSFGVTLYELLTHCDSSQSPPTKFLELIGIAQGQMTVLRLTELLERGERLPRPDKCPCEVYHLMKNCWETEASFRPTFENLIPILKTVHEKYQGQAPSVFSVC

SMILES | inhibition [%]
Clc1cccc(Nc2nc(Nc3cn[nH]c3)ncc2Cl)c1 | 79.4
c1ccc(Nc2nc(Nc3cn[nH]c3)nc3[nH]ccc23)cc1 | 34.6

test system: HEL; test: Antiproliferative activity against HEL cells harboring JAK2 V617F mutant after 48 hrs by MTT assay; type: functional, cell-based; settings: Homo sapiens; procedure, shortened: as §1

SMILES | IC50 [µM]
COc1ccc(Nc2nc(Nc3cn[nH]c3)ncc2Cl)cc1 | 1.76
Fc1ccc(Nc2nc(Nc3cn[nH]c3)ncc2Cl)cc1 | 1.18
Clc1cnc(Nc2cn[nH]c2)nc1Nc1ccccc1 | 5.93
Clc1cccc(Nc2nc(Nc3cn[nH]c3)ncc2Cl)c1 | 1.08
Clc1ccccc1Nc1nc(Nc2cn[nH]c2)ncc1Cl | 1.24
Clc1ccc(Nc2nc(Nc3cn[nH]c3)ncc2Cl)cc1 | 1.53
N#CC[C@H](C1CCCC1)n1cc(-c2ncnc3[nH]ccc23)cn1 [RUXOLITINIB] | 2.62
c1ccc(Nc2nc(Nc3cn[nH]c3)nc3[nH]ccc23)cc1 | 0.35
Fc1cnc(Nc2cn[nH]c2)nc1Nc1ccc(Cl)cc1 | 3.96
Clc1cccc(Nc2nc(Nc3cn[nH]c3)nc3ccccc23)c1 | 9.71

target: Tyrosine-protein kinase JAK3 (Homo sapiens, UniProt P52333); test: Inhibition of human recombinant JAK3 using Ulight-CAGAGAIETDKEYYTVKD as substrate by LANCE assay; settings: not given

SMILES | IC50 [µM]
Clc1cccc(Nc2nc(Nc3cn[nH]c3)ncc2Cl)c1 | 0.0035

test system: not listed separately; test: Selectivity ratio of IC50 for human MOLT4 cells to IC50 for HEL cells harboring JAK2 V617F mutant; type: functional; settings: not given

SMILES | Ratio IC50
c1ccc(Nc2nc(Nc3cn[nH]c3)nc3[nH]ccc23)cc1 | >10

target: Tyrosine-protein kinase JAK1 (Homo sapiens, UniProt P23458); test: Inhibition of human recombinant JAK1 using Ulight-CAGAGAIETDKEYYTVKD as substrate by LANCE assay; settings: not given

SMILES | IC50 [µM]
Clc1cccc(Nc2nc(Nc3cn[nH]c3)ncc2Cl)c1 | 0.0034

target: Vascular endothelial growth factor receptor 2 (Homo sapiens) (UniProt P35968); test: Inhibition of VEGFR2 (unknown origin) at 20 nM relative to control; settings: not given
Sequence (P35968 whole entry): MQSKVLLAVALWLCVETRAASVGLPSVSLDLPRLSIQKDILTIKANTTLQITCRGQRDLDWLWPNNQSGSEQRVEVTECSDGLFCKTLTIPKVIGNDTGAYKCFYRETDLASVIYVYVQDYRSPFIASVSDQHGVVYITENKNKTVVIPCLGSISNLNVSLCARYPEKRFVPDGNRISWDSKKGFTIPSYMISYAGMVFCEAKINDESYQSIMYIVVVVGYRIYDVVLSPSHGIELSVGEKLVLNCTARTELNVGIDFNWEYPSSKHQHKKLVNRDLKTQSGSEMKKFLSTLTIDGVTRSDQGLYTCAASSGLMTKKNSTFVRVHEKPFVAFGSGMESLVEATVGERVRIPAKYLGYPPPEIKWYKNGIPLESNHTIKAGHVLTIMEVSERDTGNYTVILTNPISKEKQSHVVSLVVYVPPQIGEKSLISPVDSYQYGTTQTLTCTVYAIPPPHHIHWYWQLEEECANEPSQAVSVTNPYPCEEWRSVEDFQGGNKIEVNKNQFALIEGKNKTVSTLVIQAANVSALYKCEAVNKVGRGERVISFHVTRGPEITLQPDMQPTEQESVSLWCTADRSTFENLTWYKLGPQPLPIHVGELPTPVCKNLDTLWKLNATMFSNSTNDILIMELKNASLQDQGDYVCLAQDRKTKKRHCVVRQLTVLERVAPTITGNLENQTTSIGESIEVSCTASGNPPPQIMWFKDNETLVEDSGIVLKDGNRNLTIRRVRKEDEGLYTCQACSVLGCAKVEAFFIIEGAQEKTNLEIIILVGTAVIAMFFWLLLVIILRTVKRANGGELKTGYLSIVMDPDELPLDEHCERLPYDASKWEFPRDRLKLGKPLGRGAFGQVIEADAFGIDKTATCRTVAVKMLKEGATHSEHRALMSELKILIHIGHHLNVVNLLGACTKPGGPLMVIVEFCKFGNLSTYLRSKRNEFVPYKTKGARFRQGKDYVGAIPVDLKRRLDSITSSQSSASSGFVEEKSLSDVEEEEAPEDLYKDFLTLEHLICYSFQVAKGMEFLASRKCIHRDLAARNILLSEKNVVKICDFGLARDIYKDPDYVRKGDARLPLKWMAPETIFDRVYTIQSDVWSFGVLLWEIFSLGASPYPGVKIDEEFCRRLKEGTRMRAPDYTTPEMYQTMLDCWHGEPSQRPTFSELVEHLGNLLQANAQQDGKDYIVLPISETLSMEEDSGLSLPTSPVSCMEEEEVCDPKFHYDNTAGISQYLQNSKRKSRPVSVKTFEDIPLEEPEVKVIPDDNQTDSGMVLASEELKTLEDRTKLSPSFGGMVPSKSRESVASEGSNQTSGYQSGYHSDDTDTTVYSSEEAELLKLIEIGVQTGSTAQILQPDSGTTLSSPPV

SMILES | inhibition [%]
Clc1cccc(Nc2nc(Nc3cn[nH]c3)ncc2Cl)c1 | 48.6
c1ccc(Nc2nc(Nc3cn[nH]c3)nc3[nH]ccc23)cc1 | 0

target: RAC-alpha serine/threonine-protein kinase (Homo sapiens) (UniProt P31749); test: Inhibition of AKT1 (unknown origin) at 20 nM relative to control; settings: not given

SMILES | inhibition [%]
Clc1cccc(Nc2nc(Nc3cn[nH]c3)ncc2Cl)c1 | 7.5
c1ccc(Nc2nc(Nc3cn[nH]c3)nc3[nH]ccc23)cc1 | -3

test system: HEL; test: Antiproliferative activity against HEL cells harboring JAK2 V617F mutant at 5 uM after 48 hrs by MTT assay; type: functional, Homo sapiens; settings: not given

SMILES | Activity [%]
c1ccc(Nc2nc(Nc3cn[nH]c3)nc3ccccc23)cc1 | <50
COc1ccc(Nc2nc(Nc3cn[nH]c3)ncc2Cl)cc1 | >50
Fc1ccc(Nc2nc(Nc3cn[nH]c3)ncc2Cl)cc1 | >50
Clc1cnc(Nc2cn[nH]c2)nc1Nc1ccccc1 | >50
Clc1cccc(Nc2nc(Nc3cn[nH]c3)ncc2Cl)c1 | >50
Clc1ccccc1Nc1nc(Nc2cn[nH]c2)ncc1Cl | >50
Clc1ccc(Nc2nc(Nc3cn[nH]c3)ncc2Cl)cc1 | >50
c1ccc(Nc2nc(Nc3cn[nH]c3)nc3[nH]ccc23)cc1 | >50
Fc1cnc(Nc2cn[nH]c2)nc1Nc1ccc(Cl)cc1 | <50
Clc1cccc(Nc2nc(Nc3cn[nH]c3)nc3ccccc23)c1 | <50
Clc1ccccc1CNc1nc(Nc2cn[nH]c2)nc2[nH]ccc12 | >50

test system: not listed separately; test: Selectivity ratio of IC50 for human PC3 cells to IC50 for human K562 cells; type: functional; settings: not given

SMILES | Ratio IC50
c1ccc(Nc2nc(Nc3cn[nH]c3)nc3[nH]ccc23)cc1 | >10

target: Tyrosine-protein kinase ABL1 (Homo sapiens) (UniProt P00519); test: Inhibition of ABL (unknown origin) at 20 nM relative to control; settings: not given

SMILES | inhibition [%]
Clc1cccc(Nc2nc(Nc3cn[nH]c3)ncc2Cl)c1 | -3.1
c1ccc(Nc2nc(Nc3cn[nH]c3)nc3[nH]ccc23)cc1 | 3.1

test system: not listed separately; test: Selectivity ratio of IC50 for human MCF7 cells to IC50 for HEL cells harboring JAK2 V617F mutant; type: functional; settings: not given

SMILES | Ratio IC50
c1ccc(Nc2nc(Nc3cn[nH]c3)nc3[nH]ccc23)cc1 | >10

test system: MOLT-4; test: Antiproliferative activity against human MOLT4 cells after 48 hrs by MTT assay; type: functional, cell-based; settings: MOLT-4, 48 h; procedure, shortened: as §1

SMILES | IC50 [µM]
Fc1ccc(Nc2nc(Nc3cn[nH]c3)ncc2Cl)cc1 | 3.28
Clc1cnc(Nc2cn[nH]c2)nc1Nc1ccccc1 | > 5
Clc1cccc(Nc2nc(Nc3cn[nH]c3)ncc2Cl)c1 | 1.61
Clc1ccccc1Nc1nc(Nc2cn[nH]c2)ncc1Cl | 1.26
Clc1ccc(Nc2nc(Nc3cn[nH]c3)ncc2Cl)cc1 | 1.37
c1ccc(Nc2nc(Nc3cn[nH]c3)nc3[nH]ccc23)cc1 | > 5
Clc1ccccc1CNc1nc(Nc2cn[nH]c2)nc2[nH]ccc12 | > 5

target: ALK tyrosine kinase receptor (Homo sapiens) (UniProt Q9UM73); test: Inhibition of ALK (unknown origin) at 20 nM relative to control; settings: not given

SMILES | inhibition [%]
Clc1cccc(Nc2nc(Nc3cn[nH]c3)ncc2Cl)c1 | 6.9
c1ccc(Nc2nc(Nc3cn[nH]c3)nc3[nH]ccc23)cc1 | 15.1

target: Mast/stem cell growth factor receptor Kit (Homo sapiens) (UniProt P10721); test: Inhibition of c-Kit (unknown origin) at 20 nM relative to control; settings: not given
Sequence (P10721 whole entry): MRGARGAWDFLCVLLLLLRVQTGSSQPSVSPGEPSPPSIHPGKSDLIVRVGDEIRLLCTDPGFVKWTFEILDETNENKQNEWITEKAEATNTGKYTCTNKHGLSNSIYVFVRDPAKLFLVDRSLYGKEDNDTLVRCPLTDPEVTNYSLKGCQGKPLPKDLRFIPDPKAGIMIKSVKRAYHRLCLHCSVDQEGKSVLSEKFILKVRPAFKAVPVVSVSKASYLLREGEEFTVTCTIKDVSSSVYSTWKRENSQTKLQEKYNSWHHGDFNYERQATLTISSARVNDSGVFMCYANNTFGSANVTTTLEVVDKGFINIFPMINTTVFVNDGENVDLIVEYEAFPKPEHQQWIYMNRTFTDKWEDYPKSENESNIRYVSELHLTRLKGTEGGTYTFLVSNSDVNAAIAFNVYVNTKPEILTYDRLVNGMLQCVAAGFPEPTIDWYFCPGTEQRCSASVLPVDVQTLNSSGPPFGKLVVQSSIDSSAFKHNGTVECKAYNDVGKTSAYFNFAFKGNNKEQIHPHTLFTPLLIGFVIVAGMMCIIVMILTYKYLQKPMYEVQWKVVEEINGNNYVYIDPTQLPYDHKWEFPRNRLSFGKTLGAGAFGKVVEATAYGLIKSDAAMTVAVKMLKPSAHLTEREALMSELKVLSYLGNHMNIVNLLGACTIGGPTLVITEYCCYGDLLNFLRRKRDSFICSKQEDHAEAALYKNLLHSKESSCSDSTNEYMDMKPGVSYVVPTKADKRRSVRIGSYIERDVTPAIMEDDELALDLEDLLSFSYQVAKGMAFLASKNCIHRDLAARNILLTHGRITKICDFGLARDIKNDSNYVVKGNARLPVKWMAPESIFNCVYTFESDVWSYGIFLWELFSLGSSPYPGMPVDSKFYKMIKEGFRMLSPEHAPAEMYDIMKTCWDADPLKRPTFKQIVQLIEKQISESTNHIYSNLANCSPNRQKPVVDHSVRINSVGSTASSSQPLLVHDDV

SMILES | inhibition [%]
Clc1cccc(Nc2nc(Nc3cn[nH]c3)ncc2Cl)c1 | 12.1
c1ccc(Nc2nc(Nc3cn[nH]c3)nc3[nH]ccc23)cc1 | 0.6

target: Receptor-type tyrosine-protein kinase FLT3 (Homo sapiens) (UniProt P36888); test: Inhibition of FLT3 (unknown origin) at 20 nM relative to control; settings: not given
Sequence (P36888 whole entry): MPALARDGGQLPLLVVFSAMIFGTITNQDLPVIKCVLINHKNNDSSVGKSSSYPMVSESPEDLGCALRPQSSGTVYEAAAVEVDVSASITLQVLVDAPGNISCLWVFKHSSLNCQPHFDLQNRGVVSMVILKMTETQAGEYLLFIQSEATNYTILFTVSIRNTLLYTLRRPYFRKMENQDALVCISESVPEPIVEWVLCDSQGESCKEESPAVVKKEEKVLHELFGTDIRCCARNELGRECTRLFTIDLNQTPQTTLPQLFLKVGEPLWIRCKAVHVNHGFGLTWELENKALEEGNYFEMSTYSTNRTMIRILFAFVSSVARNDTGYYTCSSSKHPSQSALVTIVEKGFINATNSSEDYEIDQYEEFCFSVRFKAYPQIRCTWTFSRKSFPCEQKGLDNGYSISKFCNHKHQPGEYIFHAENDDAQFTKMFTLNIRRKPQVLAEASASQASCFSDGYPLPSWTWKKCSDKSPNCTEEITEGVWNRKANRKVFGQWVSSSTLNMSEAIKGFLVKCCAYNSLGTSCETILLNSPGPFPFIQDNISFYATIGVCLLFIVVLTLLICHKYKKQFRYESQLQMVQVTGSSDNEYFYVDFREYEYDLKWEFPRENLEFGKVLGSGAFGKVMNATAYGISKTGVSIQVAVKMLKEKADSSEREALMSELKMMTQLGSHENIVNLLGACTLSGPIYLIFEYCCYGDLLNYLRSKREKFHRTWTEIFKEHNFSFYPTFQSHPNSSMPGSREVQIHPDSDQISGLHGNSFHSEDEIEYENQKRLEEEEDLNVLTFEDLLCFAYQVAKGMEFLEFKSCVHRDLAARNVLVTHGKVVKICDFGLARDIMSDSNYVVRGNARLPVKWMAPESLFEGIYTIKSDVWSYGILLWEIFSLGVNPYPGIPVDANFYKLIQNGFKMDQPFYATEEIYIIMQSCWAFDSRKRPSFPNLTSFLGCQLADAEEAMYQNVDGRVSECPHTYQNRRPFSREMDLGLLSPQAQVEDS

SMILES | inhibition [%]
Clc1cccc(Nc2nc(Nc3cn[nH]c3)ncc2Cl)c1 | 78.7
c1ccc(Nc2nc(Nc3cn[nH]c3)nc3[nH]ccc23)cc1 | 15.2

test system: not listed separately; test: Selectivity ratio of IC50 for human MOLT4 cells to IC50 for human K562 cells; type: functional; settings: not given

SMILES | Ratio IC50
c1ccc(Nc2nc(Nc3cn[nH]c3)nc3[nH]ccc23)cc1 | >10

target: Proto-oncogene tyrosine-protein kinase Src (Homo sapiens) (UniProt P12931); test: Inhibition of SRC (unknown origin) at 20 nM relative to control; settings: not given
Sequence (P12931 2-536 limits assumed): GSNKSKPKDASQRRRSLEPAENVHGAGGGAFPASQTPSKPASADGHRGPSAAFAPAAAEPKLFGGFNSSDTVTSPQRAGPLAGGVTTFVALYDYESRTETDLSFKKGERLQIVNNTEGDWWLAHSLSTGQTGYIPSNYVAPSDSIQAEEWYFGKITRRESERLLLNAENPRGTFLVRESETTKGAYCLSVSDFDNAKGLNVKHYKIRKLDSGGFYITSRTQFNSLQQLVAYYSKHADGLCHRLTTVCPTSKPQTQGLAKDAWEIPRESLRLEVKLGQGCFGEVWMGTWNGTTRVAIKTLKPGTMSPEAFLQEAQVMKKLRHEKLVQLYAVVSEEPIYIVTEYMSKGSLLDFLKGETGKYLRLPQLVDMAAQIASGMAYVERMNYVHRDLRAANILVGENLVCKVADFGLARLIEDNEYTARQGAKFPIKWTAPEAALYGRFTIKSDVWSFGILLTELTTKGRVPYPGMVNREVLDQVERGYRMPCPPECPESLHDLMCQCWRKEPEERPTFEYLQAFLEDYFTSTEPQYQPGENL

SMILES | inhibition [%]
Clc1cccc(Nc2nc(Nc3cn[nH]c3)ncc2Cl)c1 | 27
c1ccc(Nc2nc(Nc3cn[nH]c3)nc3[nH]ccc23)cc1 | 12.6

target: Epidermal growth factor receptor (Homo sapiens) (UniProt P00533); test: Inhibition of EGFR (unknown origin) at 20 nM relative to control; settings: not given

SMILES | inhibition [%]
Clc1cccc(Nc2nc(Nc3cn[nH]c3)ncc2Cl)c1 | 10.5
c1ccc(Nc2nc(Nc3cn[nH]c3)nc3[nH]ccc23)cc1 | 8.3

target: Focal adhesion kinase 1 (Homo sapiens) (UniProt Q05397); test: Inhibition of FAK (unknown origin) at 20 nM relative to control; settings: not given

SMILES | inhibition [%]
Clc1cccc(Nc2nc(Nc3cn[nH]c3)ncc2Cl)c1 | 33.5
c1ccc(Nc2nc(Nc3cn[nH]c3)nc3[nH]ccc23)cc1 | 7.4

target: Platelet-derived growth factor receptor alpha (Homo sapiens) (UniProt P16234); test: Inhibition of PDGFRalpha (unknown origin) at 20 nM relative to control; settings: not given

SMILES | inhibition [%]
Clc1cccc(Nc2nc(Nc3cn[nH]c3)ncc2Cl)c1 | 54.1
c1ccc(Nc2nc(Nc3cn[nH]c3)nc3[nH]ccc23)cc1 | 11.9

test system: K562; test: Antiproliferative activity against human K562 cells after 48 hrs by MTT assay; type: functional, cell-based; settings: K562, 48 h; procedure, shortened: as §1

SMILES | IC50 [µM]
COc1ccc(Nc2nc(Nc3cn[nH]c3)ncc2Cl)cc1 | 2.08
Fc1ccc(Nc2nc(Nc3cn[nH]c3)ncc2Cl)cc1 | 1.86
Clc1cnc(Nc2cn[nH]c2)nc1Nc1ccccc1 | > 8.3
Clc1cccc(Nc2nc(Nc3cn[nH]c3)ncc2Cl)c1 | 0.77
Clc1ccccc1Nc1nc(Nc2cn[nH]c2)ncc1Cl | 1.29
Clc1ccc(Nc2nc(Nc3cn[nH]c3)ncc2Cl)cc1 | 1.7
N#CC[C@H](C1CCCC1)n1cc(-c2ncnc3[nH]ccc23)cn1 [RUXOLITINIB] | 10.3
c1ccc(Nc2nc(Nc3cn[nH]c3)nc3[nH]ccc23)cc1 | 0.37
Fc1cnc(Nc2cn[nH]c2)nc1Nc1ccc(Cl)cc1 | 3.79
Clc1cccc(Nc2nc(Nc3cn[nH]c3)nc3ccccc23)c1 | > 8.3
Clc1ccccc1CNc1nc(Nc2cn[nH]c2)nc2[nH]ccc12 | 3.72

test system: not listed separately; test: Selectivity ratio of IC50 for human MCF7 cells to IC50 for human K562 cells; type: functional; settings: not given

SMILES | Ratio IC50
c1ccc(Nc2nc(Nc3cn[nH]c3)nc3[nH]ccc23)cc1 | >10

test system: PC-3; test: Antiproliferative activity against human PC3 cells after 48 hrs by MTT assay; type: functional, cell-based; settings: PC-3, 48 h; procedure, shortened: as §1

SMILES | IC50 [µM]
COc1ccc(Nc2nc(Nc3cn[nH]c3)ncc2Cl)cc1 | 2.3
Fc1ccc(Nc2nc(Nc3cn[nH]c3)ncc2Cl)cc1 | 1.03
Clc1cnc(Nc2cn[nH]c2)nc1Nc1ccccc1 | 5.38
Clc1cccc(Nc2nc(Nc3cn[nH]c3)ncc2Cl)c1 | 1.08
Clc1ccccc1Nc1nc(Nc2cn[nH]c2)ncc1Cl | 1.13
Clc1ccc(Nc2nc(Nc3cn[nH]c3)ncc2Cl)cc1 | 2.57
N#CC[C@H](C1CCCC1)n1cc(-c2ncnc3[nH]ccc23)cn1 [RUXOLITINIB] | > 5
c1ccc(Nc2nc(Nc3cn[nH]c3)nc3[nH]ccc23)cc1 | 4.47
Fc1cnc(Nc2cn[nH]c2)nc1Nc1ccc(Cl)cc1 | 10.4
Clc1ccccc1CNc1nc(Nc2cn[nH]c2)nc2[nH]ccc12 | 13.5

target: RAF proto-oncogene serine/threonine-protein kinase (Homo sapiens) (UniProt P04049); test: Inhibition of RAF1 (unknown origin) at 20 nM relative to control; settings: not given

SMILES | inhibition [%]
Clc1cccc(Nc2nc(Nc3cn[nH]c3)ncc2Cl)c1 | -7.1
c1ccc(Nc2nc(Nc3cn[nH]c3)nc3[nH]ccc23)cc1 | 3.7

target: Cyclin-dependent kinase 4 (Homo sapiens) (UniProt P11802); test: Inhibition of CDK4 (unknown origin) at 20 nM relative to control; settings: not given

SMILES | inhibition [%]
Clc1cccc(Nc2nc(Nc3cn[nH]c3)ncc2Cl)c1 | 36.2
c1ccc(Nc2nc(Nc3cn[nH]c3)nc3[nH]ccc23)cc1 | -5.3

From ChEMBL document CHEMBL4428138, “Design, Synthesis, and Antitumor Evaluation of 4-Amino-(1H)-pyrazole Derivatives as JAKs Inhibitors” (ACS Med Chem Lett, 2016)
